Only some compounds are listed: those with a hit (about 2.9% of all), similar ones and a draw of the others.
M1 ag parental: M1 agonist counterscreen hit in parental CHO-K1 cells | activation, % at 3 µM | actives 0.48% (n = 360,000) | Fluo-8 calcium fluorescence; scaled to maximal ATP response, vehicle zero; in the data active = activation above about 15%;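 note: untransfected CHO-K1 host cells lacking M1 receptor as counterscreen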
OX1R antag-1: antagonists of human orexin 1 receptor | O43613 | CHO/OX1R cells, Fluo-8 calcium fluorescence, orexin A | inhibition, % at 5 µM | actives 0.43% (n = 330,000) | AID 434989;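 active = inhibition above its plate's threshold, mean inhibition of all tested compounds on the plate plus 3 SD, cut at about 37% in these data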;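 note: 0% = orexin A challenge wells and 100% = SB-334867-A antagonist wells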
Target sequence (O43613 whole entry, looked up): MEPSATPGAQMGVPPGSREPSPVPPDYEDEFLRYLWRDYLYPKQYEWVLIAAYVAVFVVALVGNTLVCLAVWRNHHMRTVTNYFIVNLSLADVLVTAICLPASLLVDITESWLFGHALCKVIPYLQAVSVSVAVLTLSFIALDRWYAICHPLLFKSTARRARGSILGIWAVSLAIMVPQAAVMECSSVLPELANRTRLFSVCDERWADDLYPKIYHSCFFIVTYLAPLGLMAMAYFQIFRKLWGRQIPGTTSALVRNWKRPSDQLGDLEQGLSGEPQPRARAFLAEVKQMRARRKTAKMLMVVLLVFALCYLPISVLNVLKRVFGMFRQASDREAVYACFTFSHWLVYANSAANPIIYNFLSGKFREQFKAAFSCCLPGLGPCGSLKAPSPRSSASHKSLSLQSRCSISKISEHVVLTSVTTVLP
CHO-K1 Ca PAM: M1 PAM counterscreen hit in parental CHO-K1 cells | ATP EC20, Fluo-8 calcium fluorescence; 0% at ATP EC20, 100% at ATP max | actives 0.02% (n = 360,000) | activation, % at 3 µM;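 active = activation above the run cutoff, the mean activation of all test compounds plus 3 SD, cut at about 40% in these data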;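 note: peak over basal fluorescence ratio in a 140 s read after ATP addition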
CHO parental Ca: signal in parental CHO cells, OX1R antagonist counter-screen; AID 463079; parental CHO-K1, ATP-induced calcium, Fluo-8 fluorescence; actives 0.63% (n = 330,000); inhibition, % at 5.6 µM;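 active = inhibition above that plate's mean sample inhibition plus 3 SD, cut at about 26% in these data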;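 note: 0% = ATP-challenged DMSO wells and 100% = DMSO wells without ATP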
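Test system: parental CHO cells; detection: calcium-sensitive Fluo-8 fluorescence; evaluation: percent inhibition of calcium signal; also added: ATP as calcium-mobilizing challenge; repeats: one well per compound; control set: ATP-challenged DMSO wells low, unchallenged DMSO wells high; compound: single nominal dose of 5.6 µM per compound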
CHO-K1 Ca antag: counter-screen for M1 antagonists: effect in parental CHO-K1 cells; inhibition, % at 3 µM; ATP-induced calcium, Fluo-8 fluorescence; actives 0.6% (n = 360,000); AID 602250;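 active = inhibition above a per-plate cutoff, the plate's mean sample inhibition plus 3 SD, cut at about 24% in these data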;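 note: 0% = DMSO plus EC80 ATP and 100% = DMSO alone without ATP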
OX1R antag-2: OX1R (human) antagonism; O43613; OX1R-expressing cells, FRET antagonist read-out; inhibition, % at 6.6 µM; actives 1.8% (n = 330,000); in the data active = inhibition mostly above about 38%, no sharp cut-off; inactive = mostly below about 40%;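 note: 0% = agonist challenge alone and 100% = reference antagonist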
* marks the source's active call; other numbers are inactive results; · = no result given.

SMILES | M1 ag parental | OX1R antag-1 | CHO-K1 Ca PAM | CHO parental Ca | CHO-K1 Ca antag | OX1R antag-2
COc1ccc(-n2nc3cc(C)c(NC(C)=O)cc3n2)cc1 | -1 | 19 | -13 | 8 | 30* | 31
CC1CCCC(C)N1C(=O)c1ccc2c(c1)S(=O)(=O)c1ccccc1C2=O (stereo unspecified) | 6 | -22 | 7 | -15 | -12 | 42*
CC(=O)Nc1ccc(NC2=CC(=O)c3ccccc3C2=O)cc1 | 0 | -21 | -8 | -9 | -12 | 25
COC(=O)C1=CN(Cc2ccccc2)C=C(C(=O)OC)C1c1ccc(O)c(OC)c1 | 0 | -20 | -24 | -22 | 25* | 5
CCC(=O)N1CCC1(C)C(=O)NCc1ccccc1SC (stereo unspecified) | 0 | · | 21 | · | -8 | ·
O=c1/c(=C/c2ccccn2)sc2nc3ccccc3n12 | 1 | -9 | 5 | 1 | 1 | 13
Cc1nnc(N/N=C/c2cccc(OCc3ccc(Cl)c(Cl)c3)c2)n1N | 1 | -6 | 16 | -9 | -2 | 44*
Cc1ccccc1NC(=O)C1CCCN(S(=O)(=O)c2cccc3cccnc23)C1 (stereo unspecified) | 7 | -26 | 12 | -20 | -1 | 18
CS(=O)(=O)c1cc([N+](=O)[O-])c(Sc2nc3ccccc3[nH]2)c([N+](=O)[O-])c1 | 1 | 22 | 7 | 32* | 6 | 39*
CC(C)Cn1c2c(c(O)c(C(=O)Nc3ccc(F)cc3)c1=O)CCCC2 | 0 | -29 | -5 | 5 | 25* | -5
COC(=O)C1=CN(Cc2ccccc2)C=C(C(=O)OC)C1c1ccc(OC)c(OC)c1 | 0 | -18 | 20 | -16 | -5 | 6
CC(C)(C)C(=O)Nc1ccnn1C1CCN(C(=O)c2cccc(Cl)c2)CC1 | 2 | -15 | 2 | 11 | 2 | 15
CN(C)CC[n+]1ccc(C(=O)c2ccccc2)cc1 | 0 | -11 | -17 | -3 | -2 | 52*
O=C(O)c1ccc(/C=C2\CCCc3c2nc2ccccc2c3C(=O)O)cc1 | 5 | -1 | 5 | 1 | -19 | 26
Cc1[nH][nH]c(=O)c1N=Nc1ccc(F)cc1 | 0 | -28 | 13 | -9 | -11 | 16
CCc1ccc(NC(=O)CS(=O)CC(=O)Nc2ccc(N3CCOCC3)cc2)cc1 (stereo unspecified) | 0 | -7 | -1 | 3 | -13 | 16
CNC(=S)N=Nc1c(O)[nH]c2ccccc12 | 1 | -15 | 15 | 1 | -10 | 17
CCn1ccnc1CN1CCc2c([nH]c3ccccc23)C1CC(C)C (stereo unspecified) | 3 | 1 | 7 | -22 | -12 | 19
O=C(COC(=O)/C=C/c1ccc(C(F)(F)F)cc1)NCC1CCCCC1 | 1 | -17 | 13 | 6 | -3 | 6
O=C(CN1CCOCC1)Nc1nc2ccc([N+](=O)[O-])cc2s1 | 0 | -40 | 3 | -13 | 3 | 62*
CC(OC(=O)c1cnccn1)C(=O)c1ccccc1 (stereo unspecified) | 0 | -8 | 6 | 9 | 4 | 15
COc1cc2cccc(OC)c(=O)c2c(O)c1OC | 0 | -8 | 17 | 0 | -4 | 66*
CCOc1ccc(CCNC(=O)COC(=O)C2CC2)cc1OCC | 3 | -16 | 17 | -18 | -3 | 12
Oc1[nH]c2ccccc2c1C=Nc1ccc2c(c1)OCO2 | 2 | -3 | 14 | -11 | -9 | 59*
Cn1cc([N+](=O)[O-])c(C(=O)N/N=C/c2ccncc2)n1 | 0 | 8 | -14 | 4 | -7 | 75*
SMILES | M1 ag parental | OX1R antag-1 | CHO-K1 Ca PAM | CHO parental Ca | CHO-K1 Ca antag | OX1R antag-2
O=C(COC(=O)c1ccccc1[N+](=O)[O-])c1ccc(C2CCCCC2)cc1 | 0 | 14 | 7 | 47* | 0 | 39
O=C(Nc1cccc(C(F)(F)F)c1)C1CCCN1S(=O)(=O)c1cccc2cccnc12 (stereo unspecified) | 7 | 80* | 16 | -20 | -11 | 91*
O=C1/C(=C/c2cccc(Br)c2)SC(=S)N1CCC(=O)N(CCO)c1ccccc1 | 6 | -19 | 15 | 39* | -5 | 0
O=c1c(-c2ccc(Oc3ccccc3)cc2)[n+]([O-])c2ccccc2n1OCc1ccccn1 | 0 | -29 | 23 | -18 | -5 | 17
CCOC(=O)C1=CCN(S(=O)(=O)c2ccccc2C(=O)OC)C1c1ccc(Cl)cc1 (stereo unspecified) | 1 | · | 11 | · | 9 | ·
CC(C)[C@@H](NC(=O)C1CCN(C(=O)[C@@H]2CCCN2C(=O)OC(C)(C)C)CC1)C(=O)NCc1ccc(F)cc1 | 0 | -23 | 16 | -17 | 3 | 4
COc1ccc(NC(=O)C2CC(=O)N(CCc3ccc(Cl)cc3)C2)cc1 (stereo unspecified) | 5 | -2 | 0 | 9 | -10 | 5
CC(C)Oc1ccc(/C=N/NC(=O)c2nnn(-c3nonc3N)c2CN(C)c2ccccc2)cc1 | 3 | 22 | -3 | -6 | -1 | 56*
COc1ccc(NC(=O)c2c(F)c(F)c(F)c(F)c2F)cc1Cl | 2 | -9 | -6 | -9 | 32* | 19
Cc1cc(/C=C2/SC(=S)N(c3cccc(C(F)(F)F)c3)C2=O)c(C)n1-c1cccnc1 | 9 | 23 | 5 | 50* | 36* | 25
Cn1c(/C=C/N2CCOCC2)c(C(=O)c2ccc(Br)cc2)c(=O)n(C)c1=O | 0 | -17 | 2 | -12 | 5 | 8
CC(=O)N1c2ccc(S(=O)(=O)N3CCC(C(=O)Nc4cccc(C(F)(F)F)c4)CC3)cc2CC1C (stereo unspecified) | 9 | 23 | -10 | 55* | 32* | 11
Cc1ccc(SCC(=O)Nc2ccc(N3CCOCC3)cc2)cc1C | 0 | -9 | -16 | -6 | 1 | 8
Cc1ccc(-c2nc3cccnc3s2)cc1NS(=O)(=O)c1cccs1 | 2 | -14 | 23 | -14 | -5 | 41*
O=C1NC(=S)S/C1=C\c1cc(Cl)cc(Cl)c1O | 37* | · | 0 | · | 14 | ·
CCCN1C(=O)/C(=C/c2ccc(C)o2)NC1=S | · | -12 | · | -2 | · | 12
O=C(NCc1ccco1)NC(=O)c1csc([N+](=O)[O-])c1 | 1 | -17 | 10 | 7 | -2 | 26
[O-][n+]1onc2c1CCc1nnccc1-2 | 0 | -7 | 25 | -2 | -20 | 19
Cn1c(C(=O)N2CCN(c3ccc(Cl)cc3)CC2)cc2c(=O)[nH]c3ccccc3c21 | 2 | -23 | -2 | -13 | 0 | 24
C[C@@]12C(=O)N(c3ccc(F)cc3)C(=O)N1[C@@H]1c3ccccc3OC[C@@H]1[C@H]2c1ccccc1 | 0 | -30 | -13 | -23 | -3 | 25
c1ccc2[nH]c3cc4ncnc4cc3nc2c1 | 2 | 11 | 10 | 4 | 8 | 70*
COc1ccc2nc(C)cc(SCC(=O)NNC(=O)COc3cccc4ccccc34)c2c1 | 5 | 14 | 11 | -16 | -1 | 71*
COCCN1CCC(CNCc2cn(-c3cc(C)ccc3C)nc2-c2ccccc2)C1 (stereo unspecified) | 0 | -26 | -2 | -17 | 26* | 2
O=C(COC(=O)/C=C/c1ccccc1Cl)NC(=O)NCc1ccccc1 | 0 | -20 | 2 | -5 | -8 | 0
